Measured values pooled from the literature.
Protocols differ between the studies behind these lines.
PKN1: Serine/threonine-protein kinase N1 (PKN1, Homo sapiens, UniProt Q16512)
CA9: Carbonic anhydrase 9 (CA9, Homo sapiens, UniProt Q16790)
HRH1: Histamine H1 receptor (HRH1, Homo sapiens, UniProt P35367)
MAOB: Amine oxidase [flavin-containing] B (MAOB, Homo sapiens, UniProt P27338)
EDNRB: Endothelin receptor type B (EDNRB, Homo sapiens, UniProt P24530)
PADI4: Protein-arginine deiminase type-4 (PADI4, Homo sapiens, UniProt Q9UM07)

| Structure (SMILES) | target | assay | system | conditions | endpoint | result |
| --- | --- | --- | --- | --- | --- | --- |
| Cc1cc(F)ccc1-c1nc(NCCN=C(N)NC#N)nc2c1ccc(=O)n2-c1c(F)cccc1F | PKN1 | enzyme activity, inhibitor |  | 1 µM | activity vs control | 90% |
| Cc1ccc(-c2nn(-c3ccccc3)cc2C2c3sc(=O)[nH]c3SC3C(=O)N(c4ccccc4)C(=O)C32)cc1 (stereo not drawn) | CA9 | enzyme activity, inhibitor |  | 0.1 µM | inhibition | 39% |
| CN1CCC(=C(c2ccccc2)c2ccccc2)CC1 | HRH1 | binding |  |  | kon | 2e+06 M⁻¹ s⁻¹ |
| O=C(Nc1ccccc1)c1ccccc1O | MAOB | enzyme activity, inhibitor |  | 1 µM, 20 min | inhibition | 5% |
| CCOC(=O)C1CSc2[nH]c(=O)sc2C1c1cn(-c2ccccc2)nc1-c1ccccc1 (stereo not drawn) | CA9 | enzyme activity, inhibitor |  | 1 µM | inhibition | 43.6% |
| CN(C)CCOc1ccc(-c2nc(-c3ccncc3)c(-c3ccc4c(c3)CC/C4=N\O)[nH]2)cc1 | PKN1 | enzyme activity, inhibitor |  | 1 µM | activity vs control | 95% |
| O=C(Nc1ccc([N+](=O)[O-])cc1C(F)(F)F)c1cc(Cl)ccc1O | MAOB | enzyme activity, inhibitor |  | 1 µM, 20 min | inhibition | 30% |
| O=C(c1ccc(Cl)cc1)N(Cc1ccccc1)C1CCCCC1 | EDNRB | cell-free assay |  | 10 µM | inhibition | 3.4% |
| CC(C)CCN1c2nc(Nc3cc(F)c(O)c(F)c3)ncc2N(C)C(=O)C1C (stereo not drawn) | PKN1 | enzyme activity, inhibitor |  | 1 µM | activity vs control | 64% |
| CN(C)C1CCN(CC#Cc2nn(C3CCCC3)c3nc(NCc4ccccc4)ncc23)C1 (stereo not drawn) | Tyrosine-protein kinase HCK (HCK, Homo sapiens, UniProt P08631) | enzyme activity, inhibitor, FRET |  | 0.1 µM | inhibition | 2% |
| O=C(Nc1ccc(N2C(=O)c3ccccc3C2=O)c(Cl)c1)c1ncccc1Cl | Metabotropic glutamate receptor 1 (GRM1, Homo sapiens, UniProt Q13255) | calcium signal, positive allosteric modulator | T-REx-293 |  | Emax | 102% |
| CCOC(=O)C1CSc2[nH]c(=O)sc2C1c1cn(-c2ccccc2)nc1-c1ccc(Cl)cc1 (stereo not drawn) | CA9 | enzyme activity, inhibitor |  | 0.1 µM | inhibition | 36% |
| COc1cc(N2CCOCC2)ccc1NC(=O)c1csc(-c2cccnc2)n1 | PKN1 | enzyme activity, inhibitor |  | 1 µM | activity vs control | 87% |
| O=C1NC(=S)C(=Cc2cn(-c3ccccc3)nc2-c2ccc(Br)cc2)S1 | CA9 | enzyme activity, inhibitor |  | 0.1 µM | inhibition | 33.5% |
| CC(C)(C)n1nnc([C@H](CCCNC(=N)CF)NC(=O)c2ccccc2C(=O)O)n1 | PADI4 | enzyme activity, inhibitor |  |  | kinact/KI | 432 M⁻¹ s⁻¹ |
| CN1CCC(=C2c3ccccc3CCc3ccccc32)CC1 | HRH1 | binding |  |  | koff | 8.33e-05 s⁻¹ |
| CC(C)(C)n1nnc([C@H](CCCNC(=N)CF)NC(=O)c2ccc(-c3ccccc3)cc2)n1 | PADI4 | enzyme activity, inhibitor |  |  | kinact/KI | 20.8 M⁻¹ s⁻¹ |
| CCOc1ccc(C(=O)Nc2ccc(Br)cc2)cc1OCC | MAOB | enzyme activity, inhibitor |  | 1 µM, 20 min | inhibition | 13% |

| Structure (SMILES) | target | assay | system | conditions | endpoint | result |
| --- | --- | --- | --- | --- | --- | --- |
| C=CCn1c(=O)c2cnc(Nc3ccc(N4CCN(C)CC4)cc3)nc2n1-c1cccc(C(C)(C)O)n1 | PKN1 | enzyme activity, inhibitor |  | 1 µM | activity vs control | 60% |
| COc1cc(NC(C)=O)c(Cl)cc1C(=O)Nc1nccs1 | EDNRB | cell-free assay |  | 10 µM | inhibition | -13.1% |
| CC(C)(C)n1nnc([C@H](CCCNC(=N)CCl)NC(=O)c2ccccc2)n1 | PADI4 | enzyme activity, inhibitor |  |  | kinact/KI | 11.8 M⁻¹ s⁻¹ |
| C=CC(=O)Nc1cccc(Oc2nc(Nc3ccc(N4CCN(C)CC4)cc3OC)ncc2Cl)c1 | PKN1 | enzyme activity, inhibitor |  | 1 µM | activity vs control | 84% |
| CCOC(=O)C1CSc2[nH]c(=O)sc2C1c1cn(-c2ccccc2)nc1-c1ccc(C)cc1 (stereo not drawn) | CA9 | enzyme activity, inhibitor |  | 1 µM | inhibition | 61.4% |
| O=C(Nc1ccc([N+](=O)[O-])cc1Cl)c1ccc(Cl)cc1 | MAOB | enzyme activity, inhibitor |  | 1 µM, 20 min | inhibition | 25% |
| NNCCc1ccc(NC(=O)CCCc2ccccc2)cc1 | MAOB | enzyme activity, inhibitor |  |  | KI (inactivation) | 6.5 µM |
| O=C(Nc1ccc([N+](=O)[O-])cc1[N+](=O)[O-])c1ccccc1O | MAOB | enzyme activity, inhibitor |  | 1 µM, 20 min | inhibition | 18% |
| CN1CCN(C2c3ccccc3C=Cc3ccccc32)CC1 | HRH1 | binding |  |  | kon | 117000 M⁻¹ s⁻¹ |
| COc1cc2ncn(-c3cc(OCc4ccccc4C(F)(F)F)c(C(N)=O)s3)c2cc1OC | PKN1 | enzyme activity, inhibitor |  | 1 µM | activity vs control | 56% |
| CCOC(=O)C1CSc2[nH]c(=O)sc2C1c1cn(-c2ccccc2)nc1-c1ccc(OC)cc1 (stereo not drawn) | CA9 | enzyme activity, inhibitor |  | 10 µM | inhibition | 84.9% |
| N=C(CCl)NCCC[C@H](NC(=O)c1ccccc1C(=O)O)c1nn[nH]n1 | PADI4 | enzyme activity, inhibitor |  |  | kinact/KI | 2660 M⁻¹ s⁻¹ |
| COc1ccc(NC(=O)c2cc(Cl)ccc2O)cc1OC | MAOB | enzyme activity, inhibitor |  | 1 µM, 20 min | inhibition | 30% |
| CNC(=O)c1cccc2cc(Oc3ccnc4cc(OCC5(N)CC5)c(OC)cc34)ccc12 | PKN1 | enzyme activity, inhibitor |  | 1 µM | activity vs control | 92% |
| O=C(Nc1ccc(Br)cc1)c1cc2ccccc2cc1O | MAOB | enzyme activity, inhibitor |  | 1 µM, 20 min | inhibition | 72% |
| CN1CCC(C2c3ccccc3CCc3ccccc32)CC1 | HRH1 | binding |  |  | koff | 0.000475 s⁻¹ |
| Nc1ncnc2c1ncn2[C@@H]1O[C@H](COP(=O)(O)OP(=O)(O)O)[C@@H](O)[C@H]1O | Katanin p60 ATPase-containing subunit A1 (Homo sapiens, UniProt O75449, D210C) | thermal stability, DSF |  | 1 mM | ΔTm | 4.5 to 4.8 °C |
| O=C(Nc1ccccn1)c1ccc(Cl)cc1 | MAOB | enzyme activity, inhibitor |  | 1 µM, 20 min | inhibition | 11% |
